This is an account of results in ChEMBL document CHEMBL1130214, “6-(alkylamino)-9-alkylpurines. A new class of potential antipsychotic agents” (1997).

In assay [1] the test system is Rattus norvegicus. Description: Inhibition of apomorphine-induced aggression in male rats after intraperitoneal administration of 25 mg/kg of compound. The format is functional. The conditions noted are these: ip. The procedure, abridged:
(§1)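 Male rats received a single screening dose, given in water or 0.5% methylcellulose as a solution or fine dispersion. Apomorphine-induced fighting in paired animals was observed starting 1 h after dosing, with five pairs per dose. The value is percent inhibition of fighting time at that dose. Stereotyped behavior was recorded during the fighting observation.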

The test system of assay [2] is Rattus norvegicus. Description: Antagonists of apomorphine-induced aggression in male rats, administered perorally. It is filed as functional. The procedure, abridged:
(§2)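 Male rats were dosed ip or orally as solutions or fine dispersions in water or 0.5% methylcellulose. Apomorphine-induced fighting between paired animals was scored 1 h after dosing, and stereotyped behavior was noted. Five pairs were used per dose. ED50 is the dose that cut fighting time by 50%, estimated approximately from two or three bracketing doses, and has no standard error.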

In assay [3] the test system is Rattus norvegicus. Description: Ability of intraperitoneally administered compound to antagonise apomorphine-induced aggression in male rats. The format is functional. The procedure, abridged: as §2
The test system of assay [4] is Rattus norvegicus. Description: Compounds were tested for their ability to antagonise apomorphine-induced aggression in male rats. compound was administered perorally. The format is functional. The conditions noted are these: po. Put shortly: as §2
Assay [5] deals with Rattus norvegicus. Nature of the assay: Inhibition of apomorphine-induced aggression in male rats after peroral administration of 25 mg/kg of compound. It is filed as functional. The conditions noted are these: route oral. The procedure, abridged: as §1
The test system of assay [6] is Rattus norvegicus. Description: Ability of intraperitoneally administered compound (25 mg/kg) to antagonise apomorphine-induced aggression in male rats; d indicates toxic at 25 mg/Kg. The format is functional, organism-based.
Where [7] appears, read: Rattus norvegicus, po, read-out: ED50.
Where [8] appears, read: Rattus norvegicus, ip, read-out: ED50.

On to `CN(C)c1ncnc2c1ncn2Cc1ccccc1[N+](=O)[O-]`, for which, in assay [1], the inhibition in vivo at 25 mg/kg stood at 0%.

For `O=CN(c1ncnc2c1ncn2CC1CC1)C1CC1`, the figures for the ED50 in assay [2] (setting [7]) and in assay [3] (setting [8]) were 30 mg/kg and 8 mg/kg, respectively.

Regarding `c1nc(NC2CC2)c2ncn(CC3CCCC3)c2n1`, the ED50 in assay [3] (setting [8]) was determined as 15 mg/kg.

Regarding `CCCNc1ncnc2c1ncn2CC1CC1`, at 25 mg/kg the inhibition in vivo in assay [1] was 0%.

`CN(C)c1ncnc2c1ncn2Cc1cccc(C#N)c1`: in assay [3] (setting [8]), the ED50 stood at 13 mg/kg.

In the case of `CCNc1nc(NC2CC2)c2ncn(CC3CC3)c2n1`, the ED50 came out at 11 mg/kg in assay [4] and 9 mg/kg in assay [3] (setting [8]).

As to `CCNc1ncnc2c1ncn2CC1CC1`, in assay [3] (setting [8]), the ED50 amounted to 22 mg/kg.

With `CCn1cnc2c(N(C)C)ncnc21`, the ED50 in assay [3] (setting [8]) is 15 mg/kg.

`CCN(c1ncnc2c1ncn2CC1CC1)C1CC1`: the ED50 in assay [3] (setting [8]) was 20 mg/kg.

Consider `CN(C)c1ncnc2c1ncn2CC1CC1`, for which the ED50 worked out at 17 mg/kg in assay [2] (setting [7]) and 4.5 mg/kg in assay [3] (setting [8]).

`O=CN(c1ncnc2c1ncn2C1CCC1)C1CC1` had an inhibition in vivo at 25 mg/kg in assay [5] of 0%. Also, the ED50 in assay [3] (setting [8]) was found to be 20 mg/kg.

On to `CC(C)n1cnc2c(N(C)C)ncnc21`, for which the ED50 in assay [2] (setting [7]) was 15 mg/kg; in assay [3] (setting [8]) it was 11 mg/kg.

On to `CN(C)c1ncnc2c1ncn2C1CCCCCC1`, for which the inhibition in vivo at 25 mg/kg in assay [1] came to 0%.

In assay [1], `c1ccc(Nc2ncnc3c2ncn3CC2CC2)cc1` registered an inhibition in vivo at 25 mg/kg of 0%.

As to `CC(C)N(C)c1ncnc2c1ncn2CC1CC1`, in assay [1], the inhibition in vivo at 25 mg/kg turned out to be 32%.

Take `CN(C)c1ncnc2c1ncn2C1CCCCC1`: testing at 25 mg/kg in assay [1] gave an inhibition in vivo of 70%.

Turning to `CSCn1cnc2c(NC3CC3)ncnc21`, in assay [3] (setting [8]), the ED50 is 23 mg/kg.

For `CC(C1CC1)n1cnc2c(N(C=O)C3CC3)ncnc21` (stereo not drawn), the ED50 in assay [2] (setting [7]) came out at 7.5 mg/kg; in assay [3] (setting [8]) it was 2.5 mg/kg.

Consider `CN(C)c1ncnc2c1ncn2Cc1ccccc1`, for which the ED50 in assay [2] (setting [7]) came to 52 mg/kg; in assay [3] (setting [8]), 15 mg/kg.

Take `CCCn1cnc2c(N(C)C)ncnc21`: the ED50 in assay [2] (setting [7]) came to 15 mg/kg; in assay [3] (setting [8]), 14 mg/kg.

Turning to `CCN(CC)c1ncnc2c1ncn2CC1CC1`, the inhibition in vivo at 25 mg/kg in assay [1] turned out to be 0%.

`c1nc(N2CCCCC2)c2ncn(CC3CC3)c2n1` showed an inhibition in vivo at 25 mg/kg in assay [1] of 28%.

`O=CN(c1ncnc2c1ncn2C1CC1)C1CC1`: the ED50 in assay [2] (setting [7]) turned out to be 7.4 mg/kg; in assay [3] (setting [8]), 2.4 mg/kg.

With `CCCn1cnc2c(NC3CC3)ncnc21`, the ED50 in assay [3] (setting [8]) worked out at 6 mg/kg.

Consider `CN(C)c1ncnc2c1ncn2CC1CCCCC1`, for which the inhibition in vivo at 25 mg/kg in assay [1] turned out to be 0%.

For `CC(C)n1cnc2c(NC3CC3)ncnc21`, the ED50 in assay [2] (setting [7]) was 30 mg/kg; in assay [3] (setting [8]), 4 mg/kg.

As to `CCC(C)n1cnc2c(NC3CC3)ncnc21` (stereo not drawn), in assay [3] (setting [8]), the ED50 worked out at 13.5 mg/kg.

For the compound `CCCOc1nc(NC2CC2)c2ncn(CC3CC3)c2n1`, the ED50 in assay [2] (setting [7]) and in assay [3] (setting [8]) was 2.5 mg/kg in each case.

For the compound `CN(C)c1ncnc2c1ncn2Cc1cccc(Cl)c1`, the ED50 in assay [3] (setting [8]) was 50 mg/kg.

For `CN(C)c1ncnc2c1ncn2C1CCCC1`, the inhibition in vivo at 25 mg/kg in assay [1] is 27%.

`CN(C)c1ncnc2c1ncn2Cc1cccc(N)c1`: the ED50 in assay [2] (setting [7]) was 58 mg/kg; in assay [3] (setting [8]), 23 mg/kg.

For the compound `CC(C1CC1)n1cnc2c(NC3CC3)ncnc21` (stereo in doubt; 60), the results for the ED50 in assay [2] and in assay [3] were 9 mg/kg and 2 mg/kg, respectively.

For `CC(C)Cn1cnc2c(N(C)C)ncnc21`, the ED50 in assay [2] (setting [7]) amounted to 22 mg/kg; in assay [3] (setting [8]), 5 mg/kg.

As for `CC(C1CC1)n1cnc2c(NC3CC3)ncnc21` (stereo in doubt; 59), the ED50 was determined as 25 mg/kg in assay [2] and 4.5 mg/kg in assay [3].

As to `CN(C)c1ncnc2c1ncn2Cc1ccccc1F`, the ED50 in assay [3] (setting [8]) is 37 mg/kg.

With `CC(C1CC1)n1cnc2c(NC3CC3)ncnc21` (stereo in doubt; 61), the values for the ED50 in assay [2] and in assay [3] were >25 mg/kg and 12.5 mg/kg, respectively.

In assay [1], `c1nc(NC2CCC2)c2ncn(CC3CC3)c2n1` registered an inhibition in vivo at 25 mg/kg of 0%.

For `Nc1ncnc2c1ncn2CC1CC1`, the ED50 in assay [3] (setting [8]) is 20 mg/kg.

For the compound `CNc1nc(NC2CC2)c2ncn(CC3CC3)c2n1`, the ED50 in assay [2] (setting [7]) was determined as 12.5 mg/kg; in assay [3] (setting [8]), 3 mg/kg.

Take `CN(c1ncnc2c1ncn2C1CC1)C1CC1`: the ED50 in assay [2] (setting [7]) was 12.5 mg/kg; in assay [3] (setting [8]), 4.5 mg/kg.

Compound `c1nc(N2CCC2)c2ncn(CC3CC3)c2n1` registered an inhibition in vivo at 25 mg/kg in assay [1] of 30%.

Compound `Nc1nc(NC2CC2)c2ncn(CC3CC3)c2n1` showed an inhibition in vivo at 25 mg/kg in assay [5] of 26%. For the same compound, in assay [3] (setting [8]), the ED50 turned out to be 9 mg/kg.

`c1nc(NC2CC2)c2ncn(CC3CCC3)c2n1`: the ED50 in assay [2] (setting [7]) came to 44 mg/kg; in assay [3] (setting [8]), 10 mg/kg.

On to `CCN(C)c1ncnc2c1ncn2CC1CC1`, for which the ED50 in assay [3] (setting [8]) came out at 12.5 mg/kg.

With `c1nc(NC2CC2)c2ncn(C3CC3)c2n1`, the figures for the ED50 in assay [2] (setting [7]) and in assay [3] (setting [8]) were 20 mg/kg and 4.5 mg/kg, respectively.

Regarding `CC(C)(C)Nc1ncnc2c1ncn2CC1CC1`, in assay [1], the inhibition in vivo at 25 mg/kg was 0%.

On to `CCCCn1cnc2c(NC3CC3)ncnc21`, for which the ED50 in assay [3] (setting [8]) was 18 mg/kg.

For `CN(C)c1ncnc2c1ncn2C1CCC1`, the results for the ED50 in assay [2] (setting [7]) and in assay [3] (setting [8]) were 26 mg/kg and 11 mg/kg, respectively.

Regarding `CN(C)c1ncnc2c1ncn2Cc1ccc(N)cc1`, in assay [3] (setting [8]), the ED50 is 17 mg/kg.

For `c1nc(NC2CC2)c2ncn(CC3CC3)c2n1`, the ED50 in assay [2] (setting [7]) was 12 mg/kg; in assay [3] (setting [8]) it was 4 mg/kg.

Regarding `c1nc(NCC2CC2)c2ncn(CC3CC3)c2n1`, in assay [1], the inhibition in vivo at 25 mg/kg turned out to be 28%.

Turning to `FC(F)(F)c1nc(NC2CC2)c2ncn(CC3CC3)c2n1`, the ED50 turned out to be 2 mg/kg in assay [2] (setting [7]) and 0.9 mg/kg in assay [3] (setting [8]).

In turn, `COc1nc(NC2CC2)c2ncn(CC3CC3)c2n1` showed an ED50 in assay [4] of 3.7 mg/kg.

`CCOc1nc(NC2CC2)c2ncn(CC3CC3)c2n1`: the ED50 in assay [2] (setting [7]) stood at 4 mg/kg; in assay [3] (setting [8]), 0.8 mg/kg.

Regarding `CN(C)c1ncnc2c1ncn2CC1CCC1`, the ED50 in assay [3] (setting [8]) was found to be 8 mg/kg.

Regarding `O=CN(c1ncnc2c1ncn2CC1CCC1)C1CC1`, the ED50 in assay [3] (setting [8]) stood at 7 mg/kg.

On to `CN(C)c1ncnc2c1ncn2C`, for which, in assay [1], at 25 mg/kg the inhibition in vivo was 30%.

Take `CN(c1ncnc2c1ncn2CC1CC1)C1CC1`: the figures for the ED50 in assay [2] (setting [7]) and in assay [3] (setting [8]) were 35 mg/kg and 7.5 mg/kg, respectively.

Take `CCCCn1cnc2c(N(C)C)ncnc21`: in assay [3] (setting [8]), the ED50 was 10 mg/kg.

`c1nc(NC2CC2)c2ncn(C3CCCC3)c2n1`: the 50% effective dose (ED50) result in assay [6] was “Toxic”.

Take `CSc1nc(NC2CC2)c2ncn(CC3CC3)c2n1`: the ED50 in assay [3] (setting [8]) came out at 5 mg/kg.

Turning to `CN(C)c1ncnc2c1ncn2C1CC1`, the ED50 in assay [2] (setting [7]) turned out to be 25 mg/kg; in assay [3] (setting [8]) it was 9 mg/kg.

Take `CCC(C)n1cnc2c(N(C)C)ncnc21` (stereo not drawn): the ED50 in assay [3] (setting [8]) turned out to be 14 mg/kg.

On to `CN(C)c1ncnc2c1ncn2Cc1cccc(NC(=O)C(N)Cc2ccccc2)c1` (stereo not drawn), for which the ED50 stood at 96 mg/kg in assay [2] (setting [7]) and 27 mg/kg in assay [3] (setting [8]).

In the case of `c1nc(NC2CC2)c2ncn(C3CCC3)c2n1`, in assay [3] (setting [8]), the ED50 amounted to 19 mg/kg.

Take `COc1ccc(Cn2cnc3c(N(C)C)ncnc32)cc1`: the ED50 in assay [3] (setting [8]) turned out to be 58 mg/kg.

Regarding `CC(=O)N(c1ncnc2c1ncn2C1CC1)C1CC1`, in assay [1], the inhibition in vivo at 25 mg/kg came to 22%.

As for `CNc1ncnc2c1ncn2CC1CC1`, in assay [5], the inhibition in vivo at 25 mg/kg was found to be 38%. Moreover, the ED50 in assay [3] (setting [8]) stood at 12 mg/kg.

For the compound `Clc1nc(NC2CC2)c2ncn(CC3CC3)c2n1`, the figures for the ED50 in assay [2] (setting [7]) and in assay [3] (setting [8]) were 4 mg/kg and 2.5 mg/kg, respectively.

In the case of `CC(C)Cn1cnc2c(NC3CC3)ncnc21`, the inhibition in vivo at 25 mg/kg in assay [5] amounted to 0%. For the same compound, in assay [3] (setting [8]), the ED50 stood at 10 mg/kg.

Consider `CCCCCn1cnc2c(N(C)C)ncnc21`, for which at 25 mg/kg the inhibition in vivo in assay [1] was 0%.

As for `CN(C)c1ncnc2c1ncn2Cc1ccc(O)cc1`, 25 mg/kg produced 0% inhibition in vivo in assay [1].

For orientation: inhibition in vivo means the share of the control response that was lost under treatment. In general, ED50 refers to the midpoint of the dose-response relation.
